ChEMBL document CHEMBL3585293, “Design, antiviral and cytostatic properties of isoxazolidine-containing amonafide analogues” (Bioorg Med Chem, 2015)
pEC50, pIC50: −log10 of the molar value. The source made the active and inactive calls. The calls are words filed in the database; no cut-off is given here.

Legend:
[1] = test system: Human adenovirus 2; test: Antiviral activity against Human adenovirus 2 infected in HEL cells assessed as reduction of virus-induced cytopathogenicity; format: functional, organism-based
How it was run: (§1)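 Confluent monolayers were infected with 100 CCID50 of virus (1 CCID50 infects 50% of cultures) or 20 PFU. The cultures were then incubated with varying test compound concentrations. Cytopathicity was scored once it was complete in untreated infected controls.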

[2] = test system: Vesicular stomatitis virus; test: Antiviral activity against Vesicular stomatitis virus infected in human HeLa cells assessed as reduction of virus-induced cytopathogenicity; format: functional, organism-based
How it was run: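 Confluent Vero (Coxsackie B4) or HeLa (vesicular stomatitis virus) monolayers in 96-well plates were inoculated with 100 CCID50 virus or 20 PFU and incubated with varying compound concentrations. Cytopathicity was scored once complete in untreated infected controls. […] Two separate experiments were run.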

[3] = test system: Respiratory syncytial virus; test: Antiviral activity against Respiratory syncytial virus infected in human Hela cells assessed as reduction of virus-induced cytopathogenicity; format: functional, organism-based; how it was run: as §1
[4] = test system: Human respirovirus 3; test: Antiviral activity against Parainfluenza virus 3 infected in African green monkey Vero cells assessed as reduction of virus-induced cytopathogenicity; format: functional, organism-based; how it was run: as §1
[5] = test system: Reovirus sp.; test: Antiviral activity against Reovirus infected in African green monkey Vero cells assessed as reduction of virus-induced cytopathogenicity; format: functional, organism-based; how it was run: as §1
[6] = test system: Sindbis virus; test: Antiviral activity against Sindbis virus infected in African green monkey Vero cells assessed as reduction of virus-induced cytopathogenicity; format: functional, organism-based; how it was run: as §1
[7] = test system: Influenza A virus; test: Antiviral activity against Influenza A virus (A/PR/8/34(H1N1)) infected in MDCK cells assessed as reduction of virus-induced cytopathogenicity; format: functional, organism-based; details: A/Puerto Rico/8/1934(H1N1)
How it was run: (§2)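 MDCK cells, grown confluent in 96-well plates, were infected with influenza A/PR/8 (H1N1), A/HK/7/87 (H3N2) or B/HK/5/72 at 100 CCID50 or 20 PFU and exposed to varying compound concentrations. Cytopathic effect was recorded when it reached completion in untreated virus controls. EC50 is the concentration that halves virus-induced cytopathicity.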

[8] = test system: Influenza B virus; test: Antiviral activity against Influenza B virus (B/HK/5/72) infected in MDCK cells assessed as reduction of virus-induced cytopathogenicity; format: functional, cell-based; details: B/Hong Kong/05/1972; how it was run: as §2
[9] = test system: Felid alphaherpesvirus 1; test: Antiviral activity against Feline herpesvirus infected in CRFK cells assessed as reduction of virus-induced cytopathogenicity; format: functional, organism-based; how it was run: as §1
[10] = test system: Feline coronavirus; test: Antiviral activity against Feline coronavirus infected in CRFK cells assessed as reduction of virus-induced cytopathogenicity; format: functional, organism-based; how it was run: as §1
[11] = test system: Influenza A virus H3N2; test: Antiviral activity against Influenza A virus H3N2 infected in MDCK cells assessed as reduction of virus-induced cytopathogenicity; format: functional, organism-based; how it was run: as §2
[12] = Cytotoxicity against HEL cells assessed as alternation of cell morphology by microscopic analysis; format: cell-based; details: human
[13] = test system: Cytomegalovirus; test: Antiviral activity against Cytomegalovirus Davis infected in HEL cells assessed as reduction of virus-induced cytopathogenicity; format: functional, organism-based; details: Human betaherpesvirus 5, Davis
[14] = test system: L1210; test: Cytotoxicity against mouse L1210 cells assessed as inhibition of cell proliferation; format: functional, cell-based
[15] = test system: Cytomegalovirus; test: Antiviral activity against Cytomegalovirus AD-169 infected in HEL cells assessed as reduction of virus-induced cytopathogenicity; format: functional, organism-based; details: Human betaherpesvirus 5, AD-169, HEL

Row | Compound | Activity [1] | Activity [2] | Activity [3] | Activity [4] | Activity [5] | Activity [6] | Activity [7] | Activity [8] | Activity [9] | Activity [10] | Activity [11] | MCC [12] [µM] | pEC50 [13] | pIC50 [14] | pEC50 [15]
1 | CCOP(=O)(OCC)[C@@H]1C[C@@H](CN2C(=O)c3cccc4cc([N+](=O)[O-])cc(c34)C2=O)ON1C (relative stereo) | inactive | inactive | inactive | inactive | inactive | inactive | inactive | inactive | inactive | inactive | inactive | – | – | – | –
2 | CCOP(=O)(OCC)[C@@H]1C[C@@H](CN2C(=O)c3cccc4cccc(c34)C2=O)ON1C (relative stereo) | inactive | inactive | inactive | inactive | inactive | inactive | inactive | inactive | inactive | inactive | inactive | – | – | – | –
3 | CCOP(=O)(OCC)[C@@H]1C[C@H](CN2C(=O)c3cccc4cc(N)cc(c34)C2=O)ON1C (relative stereo) | inactive | inactive | inactive | inactive | inactive | inactive | inactive | inactive | inactive | inactive | inactive | – | – | – | –
4 | CCOP(=O)(OCC)[C@@H]1C[C@H](CN2C(=O)c3cccc4cc(NC(C)=O)cc(c34)C2=O)ON1C (relative stereo) | inactive | inactive | inactive | inactive | inactive | inactive | inactive | inactive | inactive | inactive | inactive | – | – | – | –
5 | CCOP(=O)(OCC)[C@@H]1C[C@H](CN2C(=O)c3cccc4cc([N+](=O)[O-])cc(c34)C2=O)ON1C (relative stereo) | inactive | inactive | inactive | inactive | inactive | inactive | inactive | inactive | inactive | inactive | inactive | – | – | – | –
6 | CCOP(=O)(OCC)[C@@H]1C[C@H](CN2C(=O)c3cccc4cccc(c34)C2=O)ON1C (relative stereo) | inactive | inactive | inactive | inactive | inactive | inactive | inactive | inactive | inactive | inactive | inactive | – | – | – | –
7 | Nc1nc2c(ncn2COCCO)c(=O)[nH]1 [ACYCLOVIR] | – | – | – | – | – | – | – | – | – | – | – | > 250 | – | – | –
8 | Nc1ccn(C[C@@H](CO)OCP(=O)(O)O)c(=O)n1 [CIDOFOVIR] | – | – | – | – | – | – | – | – | – | – | – | > 250 | 5.99 | – | –
9 | O=c1[nH]cc(F)c(=O)[nH]1 [FLUOROURACIL] | – | – | – | – | – | – | – | – | – | – | – | – | – | 6.48 | –
10 | Nc1nc2c(ncn2COC(CO)CO)c(=O)[nH]1 [GANCICLOVIR] | – | – | – | – | – | – | – | – | – | – | – | > 100 | 5.15 | – | 5.20
11 | COc1cccc(N2CCN(C3=Nc4c(F)cccc4[C@H](CC(=O)O)N3c3cc(C(F)(F)F)ccc3OC)CC2)c1 [LETERMOVIR] | – | – | – | – | – | – | – | – | – | – | – | – | – | – | 8.34
